Published values pooled from the literature.
Compare with care: the assays were run in different laboratories. In brackets after ≈: the same amount, converted by molar mass.
Organism: Staphylococcus epidermidis

| SMILES | test | system | setting | quantity | result |
| --- | --- | --- | --- | --- | --- |
| CCCCCC/C=C\CCCCCCCCCc1cc(O)cc(O)c1 | microbial growth, broth dilution | ATCC35984 | drug-resistant strain | MIC | > 64 µg/mL |
| Cc1ccc2[nH]c3c(c2c1)CCCC3NCCc1ccc(O)cc1 (centres unmarked) | microbial growth, broth dilution | MRSE | – | MIC | 16 µg/mL |
| Cc1c(NN=C(C#N)C2=NC(=O)CS2)c(=O)n(-c2ccccc2)n1C | microbial killing, broth dilution | – | – | MBC | 1 µg/mL (≈ 2.82 µM) |
| CCCCCCCCCC(=O)N[C@@H](Cc1c[nH]c2ccccc12)C(=O)N[C@H](CC(N)=O)C(=O)N[C@@H](CC(=O)O)C(=O)N[C@@H]1C(=O)NCC(=O)N[C@@H](CCCN)C(=O)N[C@@H](CC(=O)O)C(=O)N[C@H](C)C(=O)N[C@@H](CC(=O)O)C(=O)NCC(=O)N[C@H](CO)C(=O)N[C@@H]([C@H](C)CC(=O)O)C(=O)N[C@@H](CC(=O)c2ccccc2N)C(=O)O[C@@H]1C | microbial growth, broth dilution | ATCC35984 | drug-resistant strain | MIC | 1 µg/mL |
| Cc1ccc2[nH]c3c(c2c1)CCCC3NCCc1ccc(Br)cc1 (centres unmarked) | microbial growth, broth dilution | MRSE | – | MIC | 4 µg/mL |
| CN[C@H](CC(C)C)C(=O)N[C@H]1C(=O)N[C@@H](CC(N)=O)C(=O)N[C@H]2C(=O)N[C@H]3C(=O)N[C@H](C(=O)N[C@H](C(=O)O)c4cc(O)cc(O)c4-c4cc3ccc4O)[C@H](O)c3ccc(c(Cl)c3)Oc3cc2cc(c3O[C@@H]2O[C@H](CO)[C@@H](O)[C@H](O)[C@H]2O[C@H]2C[C@](C)(N)[C@H](O)[C@H](C)O2)Oc2ccc(cc2Cl)[C@H]1O | microbial growth | ATCC14990 | – | MIC | 0.5 µg/mL |
| CN[C@H](CC(C)C)C(=O)N[C@H]1C(=O)N[C@@H](CC(N)=O)C(=O)N[C@H]2C(=O)N[C@H]3C(=O)N[C@H](C(=O)N[C@H](C(=O)O)c4cc(O)cc(O)c4-c4cc3ccc4O)[C@H](O)c3ccc(c(Cl)c3)Oc3cc2cc(c3O[C@@H]2O[C@H](CO)[C@@H](O)[C@H](O)[C@H]2O[C@H]2C[C@](C)(N)[C@H](O)[C@H](C)O2)Oc2ccc(cc2Cl)[C@H]1O | microbial growth, broth dilution | 12228 | 16 h | MIC | 1.56 µM |
| CN[C@H](CC(C)C)C(=O)N[C@H]1C(=O)N[C@@H](CC(N)=O)C(=O)N[C@H]2C(=O)N[C@H]3C(=O)N[C@H](C(=O)N[C@H](C(=O)O)c4cc(O)cc(O)c4-c4cc3ccc4O)[C@H](O)c3ccc(c(Cl)c3)Oc3cc2cc(c3O[C@@H]2O[C@H](CO)[C@@H](O)[C@H](O)[C@H]2O[C@H]2C[C@](C)(N)[C@H](O)[C@H](C)O2)Oc2ccc(cc2Cl)[C@H]1O | microbial growth, broth dilution | 12228 | – | MIC | 0.78 µM |
